From PubChem BioAssay
GAA850 FXN act – activators of GAA850 frataxin (FXN) promoter. 0.56% of 360,000 active. activation, % at 6 µM. HEK293 lucGAA850 FXN promoter luciferase reporter, 24 h; percent of 10 µM SAHA response. AID 540364;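 active = activation above the average of all compounds screened plus 3 SD, cutoff fixed separately per campaign, cut at about 7.5% in these data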;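 note: 0% = DMSO wells and 100% = 10 µM SAHA wells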
proCasp3 act – procaspase-3 (human) activation; P42574; recombinant procaspase-3 D3A, Ac-DEVD-pNA absorbance 405 nm; activation, % at 8.5 µM; 0.11% of 330,000 active;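 active = activation above the mean of all tested compounds plus 3 SD, cut at about 21% in these data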;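 note: 0% = DMSO alone and 100% = DMSO wells spiked with extra 5 µM PC-3 D3A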
Target sequence (P42574 whole entry D9A/D28A/D175A): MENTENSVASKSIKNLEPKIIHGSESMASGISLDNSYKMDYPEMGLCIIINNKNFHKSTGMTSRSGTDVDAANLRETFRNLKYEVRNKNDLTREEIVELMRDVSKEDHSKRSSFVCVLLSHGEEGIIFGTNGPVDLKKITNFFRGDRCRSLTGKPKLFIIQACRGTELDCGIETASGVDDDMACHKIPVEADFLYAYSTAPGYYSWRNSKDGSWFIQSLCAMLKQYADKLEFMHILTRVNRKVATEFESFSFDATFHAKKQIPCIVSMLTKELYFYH
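Test system: Procaspase-3 D3A mutant, all three cleavage aspartates alanine | Dosing: Single dose, 8.5 µM nominal compound, 0.8% DMSO | Schedule: 1 h preincubation, 2 h reaction | Technique: 405 nm absorbance of p-nitroaniline, reads at 0 and 120 min | Repeats: One well per compound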
procasp7 counter – activates human procaspase-7, counter-screen for procaspase-3 activators. recombinant procaspase-7, Ac-DEVD-pNA absorbance 405 nm; D23A/D198A/D206A triple mutant, cannot self-cleave; scale: DMSO 0, 5 µM enzyme 100. activation, % at 8.5 µM. 0.093% of 330,000 active. AID 463210;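 active = percent activation above the screen-wide mean plus 3 SD, cut at about 25% in these data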
Target sequence (P55210 whole entry D23A/D198A/D206A): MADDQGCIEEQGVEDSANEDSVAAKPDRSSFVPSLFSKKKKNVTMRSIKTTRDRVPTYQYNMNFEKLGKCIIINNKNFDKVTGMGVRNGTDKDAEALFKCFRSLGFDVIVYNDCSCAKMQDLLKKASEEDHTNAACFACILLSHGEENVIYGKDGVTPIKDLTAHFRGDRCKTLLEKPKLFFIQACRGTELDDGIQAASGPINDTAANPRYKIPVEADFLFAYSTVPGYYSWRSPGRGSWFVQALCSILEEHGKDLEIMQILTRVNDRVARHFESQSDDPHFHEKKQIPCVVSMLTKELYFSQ
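Assay system: Uncleavable procaspase-7 mutant enzyme / Input: 2 µM procaspase-7 mutant as dispensed / Dosing: single nominal 8.5 µM compound dose, 0.8% DMSO final / Timing: 1 h enzyme–compound preincubation and 2 h substrate reaction, both 25 °C / Detection: p-Nitroaniline absorbance at 405 nm, read at 0 and 120 min / Replication: singlicate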
Calb FLC – affects C. albicans growth with fluconazole. C. albicans CaCi-2 + fluconazole, Alamar Blue growth, 48 h. 0.57% of 300,000 active. growth inhibition, % (no concentration beside the values);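 active = growth inhibition above about 58% in most replicates, limit read from the data, passing the limit was not always enough; inconclusive = exactly half the replicates above a set limit; inactive = most replicates below a set limit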;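 note: all wells also contain fluconazole at 8 µg/ml as a sub-toxic cotreatment; 0% = median of DMSO wells and 100% = median of geldanamycin control wells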
HIF act – HIF pathway transcriptional activation; U2OS HRE-luciferase reporter, luminescence; normalized: DMSO 0%, desferrioxamine 100%; activation, % at 7.5 µM (by protocol); 0.32% of 300,000 active; AID 1910;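 active = mean activation of at least 10% of the iron chelator positive control signal, with at least half of replicates also reaching 10%; inconclusive = mean and replicate majority disagree about reaching 10%; inactive = mean and most replicates under 10%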
Neddylation inh – cullin neddylation inhibition | TR-FRET cullin neddylation, biochemical | inhibition, % at 25 µM | 0.58% of 360,000 active | AID 651699; in the data active = inhibition above about 36%
An asterisk follows results filed as active; ? = inconclusive; . = no result given. In the library only some 1.9% were active in any assay of this set; here they are far more common.

SMILES	GAA850 FXN act	proCasp3 act	procasp7 counter	Calb FLC	HIF act	Neddylation inh
Cc1ccc(S(=O)(=O)NNC(=O)c2ccc(NC(=O)C3CC3)cc2)cc1	0.0	.	.	111.4*	.	-7.1
COc1cccc(-n2c(SCc3cc(=O)oc4cc(O)c(O)cc34)nc3ccccc3c2=O)c1	-1.4	6.5	-6.7	106.4*	-0.8	.
O=S(=O)(CCN1CCCCC1)CCS(=O)(=O)CCN1CCCCC1	1.2	.	.	.	.	8.6
CCCCNC(=O)/C(=C\c1ccc([N+](=O)[O-])o1)NC(=O)c1ccccc1	0.6	-3.4	-3.4	100.2*	-0.1	-0.5
O=C1N/C(=C/c2cccs2)C(=O)N1Cc1ccc(Br)cc1	-0.4	14.4	0.4	-4.7	328.4*	8.9
O=C(C#Cc1ccccc1)c1ccccc1	9.3*	.	.	.	.	1.6
O=C(N/N=C/c1ccc(Cl)cc1Cl)c1ccncc1	2.2	-2.6	-1.4	1.1	-1.9	-14.7
NS(=O)(=O)c1ccc(NC(=O)c2cccc3cc4ccccc4nc23)cc1	-0.7	.	.	.	.	13.9
CS/C(=N\S(=O)(=O)c1cccs1)Nc1ccc(F)c(Cl)c1	2.5	7.9	-3.4	94.6*	-0.5	4.2
Cc1ccc(-c2nnc(Nc3ccccc3)c3ccccc23)cc1S(=O)(=O)NCC1CCCO1 (stereo not drawn)	-3.5	4.8	22.5	60.8*	-0.1	.
CCCCC1OC23CCCCC2C(C#N)(C#N)C1(C#N)C(=N)O3 (stereo not drawn)	-1.9	-6.4	-6.0	-4.1	-0.5	50.2*
CCCOc1ccc(C(=O)NNC(=S)NC(=O)CC)cc1	-2.3	-10.8	-0.7	84.9*	0.2	-9.4
C#CCNC(=O)C[C@@H]1C[C@@]2(C(=O)OC)CCCCC=C2N(CCC2=CCCCC2)C1=O	.	.	.	.	.	1.5
COc1ccc(CCCC(=O)N/N=C/c2ccccc2OC)cc1	1.0	-0.6	14.4	-14.7	0.0	4.9
CCOC(=O)N1CCN(C(=O)c2cc3c(=O)n4cccc(C)c4nc3s2)CC1	2.5	8.2	-1.3	-3.6	0.8	.
COC(=O)c1cc2c([nH]c1=O)CCCC2=O	0.5	.	.	.	.	22.6
Cc1ccsc1/C=N/NS(=O)(=O)c1ccc([N+](=O)[O-])cc1	0.1	4.8	2.5	101.2*	0.2	-22.9
COc1ccc(O)c(/C=N/NC(=O)c2ccc(OCc3cccc(Br)c3)cc2)c1	-3.0	-6.6	-9.3	62.5*	15.7*	22.6
COc1ccccc1N=C1NC(=O)/C(=C/c2ccc(N(C)C)cc2)S1	-1.4	-52.1	-21.2	-3.1	2.8	-87.5
CC1NC(=O)c2ccccc2-n2c1nc1ccc(F)cc1c2=O (stereo not drawn)	-2.7	.	.	.	.	-1.3
Cc1ccc(N/N=C/c2ccc3c(c2)OCCO3)cc1Cl	1.9	-5.0	-15.4	102.3*	1.0	14.6
O=C1CCCC(O)=C1C=Nc1cccc(C(F)(F)F)c1	-0.2	-3.8	-7.7	8.3	714.3*	-1.0
O=C(N/N=C/c1cc(Br)cc(Br)c1O)c1cccc(N2CCCC2=O)c1	-1.5	-35.0	-39.1	?	9.6*	21.1
CC(CCc1ccccc1)NCc1ccncc1 (stereo not drawn)	0.9	0.7	-12.6	29.2	-0.3	-13.1
CCOC(=O)C1=C(O)C(=O)N(CCCn2ccnc2)C1c1ccc(OC)cc1 (stereo not drawn)	.	-2.4	9.9	-7.6	-0.5	.
SMILES	GAA850 FXN act	proCasp3 act	procasp7 counter	Calb FLC	HIF act	Neddylation inh
CCC(CC)CC1CN2CCc3cc(OC)c(OC)cc3C2CC1(O)CC (stereo not drawn)	-1.5	.	.	.	.	.
C#Cc1ccc(NC(=O)C2(C)CCN2C(=O)C2(c3ccccc3)CCCC2)cc1 (stereo not drawn)	0.2	.	.	.	.	-6.2
Cc1cccc(NCc2ccc(O)c3ncccc23)c1C	0.0	-7.6	-22.5	104.2*	0.5	18.1
COc1ccc(NC(=S)N2CCN(C(=O)c3ccccc3)CC2)cc1	0.4	-8.3	3.4	-0.2	57.7*	-0.4
Cc1ccc(C(=O)c2oc3nc(C)cc(C)c3c2N)cc1	2.0	-10.3	-8.1	120.7*	0.5	37.4
Cc1ccc(C)c(CC(=O)N2CCCCC2c2cc(C(=O)Nc3ccc(F)c(Cl)c3)no2)c1 (stereo not drawn)	-4.0	.	.	.	.	8.1
COc1ccc(NC(=O)COC(=O)c2c(C)noc2C)cc1Cl	-0.5	.	.	.	.	-1.1
CCCn1c(=N)n(CC(=O)c2ccc([N+](=O)[O-])cc2)c2ccccc21	-1.3	-3.5	-25.6	98.9*	-0.2	-35.4
COc1ccccc1C(=O)NC(CCSC)C(=O)OCC(=O)N1CCN(S(=O)(=O)c2ccc(C)cc2)CC1 (stereo not drawn)	0.8	.	.	.	.	-7.8
COc1cccc(C(N)c2nc(-c3csc4ccccc34)cs2)c1 (stereo not drawn)	-3.3	.	.	.	.	-34.3
COc1ccc2c(c1)c(=O)oc1c(C)c(OC(C)C(=O)N[C@@H](Cc3c[nH]c4ccc(O)cc34)C(=O)O)ccc12 (stereo partly drawn)	1.9	0.6	8.5	5.3	0.2	46.6*
O=C(COC(=O)C1CCN(S(=O)(=O)c2ccc(Cl)c(C(F)(F)F)c2)CC1)NCC1CCCO1 (stereo not drawn)	0.8	.	.	.	.	4.7
O=C1C=C(Nc2ccccc2C(=O)O)c2ccccc2C1=O	0.8	-5.8	9.5	41.5	-3.8	-77.5
Cc1ccccc1N(C(=O)c1snc(C(N)=O)c1N)C(C(=O)NC1CCCCC1)c1ccc(O)cc1 (stereo not drawn)	3.0	13.1	22.4	3.8	-2.4	.
Cc1onc(-c2ccccc2Cl)c1C(=O)NNC(=O)C1CCN(Cc2ccccc2)CC1	1.1	6.5	3.5	-1.8	-0.1	-2.4
Cc1cccc(Sc2nc(-c3ccccc3)ncc2C(=O)O)c1	0.8	2.2	6.6	108.7*	0.4	-14.6
O=C(Nc1nnc(C2=COCCO2)o1)c1cccc([N+](=O)[O-])c1	1.5	1.7	-9.9	0.9	-0.3	-10.0
CCCCC(=O)NC(c1ccccc1)c1ccc2cccnc2c1O (stereo not drawn)	-9.3	0.1	-2.3	89.1*	48.0*	0.6
CCN1/C(=C\c2ccc3cc(C)ccc3[n+]2CC)Sc2cc(C)c(C)cc21	-6.2	.	.	103.9*	-0.7	-248.3
Cc1cc(Nc2cccc(F)c2)nc(NCc2ccccc2)n1	0.8	-3.1	0.0	45.4	0.0	31.5
CN(C)c1ccc(/C=N/NC(=O)c2ccc3c(c2)OCCO3)cc1	1.2	-3.1	2.5	-1.8	1.5	60.7*
O=C(N/N=C/c1ccccn1)c1sc2ccccc2c1Cl	13.0*	-2.0	2.5	19.3	7.0	24.0
CCn1c(=O)c2cc(C(=O)N3CCOCC3)sc2c2ccccc21	1.6	4.5	-4.4	-1.9	0.0	47.9*
